Assay results from ChEMBL document CHEMBL4346684, “Synthesis and structure-bactericidal activity relationships of non-ketolides: 9-Oxime clarithromycin 11,12-cyclic carbonate featured with three-to eight-atom-length spacers at 3-OH” (Eur J Med Chem, 2019).
In brackets after ≈: the same amount, converted by molar mass. Activity calls are given as the source filed them. The rule behind the calls is not given here.

Assays:
Haemophilus influenzae [1] = experiment: Bactericidal activity against azithromycin-susceptible Haemophilus influenzae ATCC 49247 assessed as reduction in colony formation incubated in HTM broth medium for 20 to 24 hrs followed by 24 hrs subculturing in the medium without test compound; assay type: functional
Staphylococcus aureus [2] = experiment: Ratio of MBC to MIC for inducibly erythromycin-resistant and methicillin resistant Staphylococcus aureus PU32 expressing i-ermA; assay type: functional
Staphylococcus aureus [3] = experiment: Antimicrobial activity against inducibly erythromycin-resistant and methicillin resistant Staphylococcus aureus PU32 expressing i-ermA incubated in CAMHB medium for 20 hrs by two-fold microbroth dilution method; assay type: functional; details: PU32, 20 h
Method in brief: (§1)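 Purified fresh Staphylococcus isolate at about 5×10^5 CFU/ml final in CAMHB, 35 °C for 20 h. Each run included ATCC strains and reference antibiotics as QC, plus an antibiotic-free growth control.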

Staphylococcus aureus [4] = experiment: Antimicrobial activity against constitutively erythromycin resistant and methicillin resistant Staphylococcus aureus PU20 expressing c-ermC incubated in CAMHB medium for 20 hrs by two-fold microbroth dilution method; assay type: functional; details: PU20, 20 h; method in brief: as §1
Cytochrome P450 3A4 = Cytochrome P450 3A4 (Homo sapiens, UniProt P08684); experiment: Inhibition of CYP3A4 in human liver microsomes using midazolam as substrate incubated for 10 mins after substrate addition by HPLC analysis; assay type: ADME
Method in brief: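 Human liver microsome CYP3A4 (0.03 mg/mL final), midazolam 5.00 μM final, 0.1 M potassium phosphate pH 7.4 with MgCl2, preincubated 37 °C 5 min. Test compound 0-25.00 μM (ketoconazole 0-0.25 μM as reference) and NADPH 1.5 mM final added; 10 min at 37 °C. Metabolite/internal-standard peak-area ratio measured by UPLC-MS/MS; IC50 fitted.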

Streptococcus pneumoniae [5] = experiment: Bactericidal activity against mef-encoded erythromycin resistant Streptococcus pneumoniae PU09 at 1 to 16xMIC incubated for 1 to 24 hrs by broth dilution method; assay type: functional, organism-based
Method in brief: (§2)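 Samples were taken at 1, 2, 4, 6, 8, 12 and 24 h, diluted and subcultured at 35 °C for 20–24 h. Colonies were counted and log CFU plotted against time; detection limit 300 CFU/mL.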

[6] = Clearance in Sprague-Dawley rat at 20 mg/kg, po administered as single dose measured for 0.25 to 24 hrs by LC-MS/MS analysis; assay type: ADME, organism-based; details: in vivo
Method in brief: (§3)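 Male SD rats (2-3 per compound) given a single oral 20 mg/kg dose in saline with 1% DMF/20% hydroxypropyl-β-cyclodextrin (w/v). Blood drawn at 0.25, 0.5, 1, 2, 4, 6, 8 and 24 h, centrifuged 2500 g, 5 min, 4 °C; drug quantified by LC-MS/MS. Noncompartmental parameters calculated (AUC0-t, AUCinf, CL, t1/2, MRT, Cmax, Tmax); mean ± s.d.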

Rattus norvegicus [7] = experiment: Ratio of telithromycin Tmax to compound Tmax in Sprague-Dawley rat at 20 mg/kg, po administered as single dose measured for 0.25 to 24 hrs by LC-MS/MS analysis; assay type: ADME, organism-based; details: in vivo
[8] = MRT in Sprague-Dawley rat at 20 mg/kg, po administered as single dose measured for 0.25 to 24 hrs by LC-MS/MS analysis; assay type: ADME, organism-based; details: in vivo; method in brief: as §3
Rattus norvegicus [9] = experiment: Ratio of telithromycin clearance to compound clearance in Sprague-Dawley rat at 20 mg/kg, po administered as single dose measured for 0.25 to 24 hrs by LC-MS/MS analysis; assay type: ADME, organism-based; details: in vivo
Streptococcus pneumoniae [10] = experiment: Bactericidal activity against erythromycin-susceptible Streptococcus pneumoniae ATCC 49619 assessed as reduction in colony formation incubated in CAMHB medium for 20 to 24 hrs followed by 24 hrs subculturing in the medium without test compound; assay type: functional
Streptococcus pyogenes [11] = experiment: Ratio of clarithromycin MBC to compound MBC for inducibly erythromycin resistant Streptococcus pyogenes 01-968 expressing i-ermA; assay type: functional
Haemophilus influenzae [12] = experiment: Antimicrobial activity against azithromycin-susceptible Haemophilus influenzae ATCC 49247 incubated in HTM broth medium for 20 to 24 hrs by two-fold microbroth dilution method; assay type: functional
Rattus norvegicus [13] = experiment: Ratio of telithromycin AUC to compound AUC in Sprague-Dawley rat at 20 mg/kg, po administered as single dose measured for 0.25 to 24 hrs by LC-MS/MS analysis; assay type: ADME, organism-based; details: in vivo
[14] = Half life in Sprague-Dawley rat at 20 mg/kg, po administered as single dose measured for 0.25 to 24 hrs by LC-MS/MS analysis; assay type: ADME, organism-based; details: in vivo; method in brief: as §3
[15] = AUCinfinity in Sprague-Dawley rat at 20 mg/kg, po administered as single dose measured for 0.25 to 24 hrs by LC-MS/MS analysis; assay type: ADME, organism-based; design: dose 20 mg/kg, time infinity, route oral; details: in vivo; method in brief: as §3
Streptococcus pneumoniae [16] = experiment: Bactericidal activity against mef-encoded erythromycin resistant Streptococcus pneumoniae PU09 assessed as reduction in colony formation incubated in CAMHB medium for 20 to 24 hrs followed by 24 hrs subculturing in the medium without test compound; assay type: functional
Streptococcus pyogenes [17] = experiment: Bactericidal activity against inducibly erythromycin resistant Streptococcus pyogenes 01-968 expressing i-ermA assessed as log reduction in bacterial CFU at 1 to 16XMIC incubated for 24 hrs by broth dilution method; assay type: functional; method in brief: as §2
Staphylococcus aureus [18] = experiment: Ratio of clarithromycin MBC to compound MBC for inducibly erythromycin-resistant and methicillin resistant Staphylococcus aureus PU32 expressing i-ermA; assay type: functional
Streptococcus pyogenes [19] = experiment: Ratio of MBC to MIC for inducibly erythromycin resistant Streptococcus pyogenes 01-968 expressing i-ermA; assay type: functional
Staphylococcus aureus [20] = experiment: Bactericidal activity against inducibly erythromycin-resistant and methicillin resistant Staphylococcus aureus PU32 expressing i-ermA assessed as reduction in colony formation incubated in CAMHB medium for 20 hrs followed by 24 hrs subculturing in the medium without test compound; assay type: functional
Streptococcus pneumoniae [21] = experiment: Ratio of MBC to MIC for erythromycin-susceptible Streptococcus pneumoniae ATCC 49619; assay type: functional
Haemophilus influenzae [22] = experiment: Ratio of MBC to MIC for azithromycin-susceptible Haemophilus influenzae ATCC 49247; assay type: functional
[23] = Cmax in Sprague-Dawley rat at 20 mg/kg, po administered as single dose measured for 0.25 to 24 hrs by LC-MS/MS analysis; assay type: ADME, organism-based; design: dose 20 mg/kg, route oral; details: in vivo; method in brief: as §3
Streptococcus pneumoniae [24] = experiment: Bactericidal activity against erythromycin-susceptible Streptococcus pneumoniae ATCC 49619 incubated at >1XMIC incubated for 1 to 24 hrs by broth dilution method; assay type: functional, organism-based
Method in brief: (§4)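 Samples taken at 1, 2, 4, 6, 8, 12, 24 h, diluted and plated, colonies counted after 20-24 h at 35 °C; log CFU plotted against time. Detection limit 300 CFU/mL.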

Rattus norvegicus [25] = experiment: Ratio of telithromycin Cmax to compound Cmax in Sprague-Dawley rat at 20 mg/kg, po administered as single dose measured for 0.25 to 24 hrs by LC-MS/MS analysis; assay type: ADME, organism-based; details: in vivo
[26] = Ratio of telithromycin MRT to compound MRT in Sprague-Dawley rat at 20 mg/kg, po administered as single dose measured for 0.25 to 24 hrs by LC-MS/MS analysis; assay type: ADME, organism-based; details: in vivo
Rattus norvegicus [27] = experiment: Ratio of telithromycin half life to compound half life in Sprague-Dawley rat at 20 mg/kg, po administered as single dose measured for 0.25 to 24 hrs by LC-MS/MS analysis; assay type: ADME, organism-based; details: in vivo
Streptococcus pyogenes [28] = experiment: Antimicrobial activity against inducibly erythromycin resistant Streptococcus pyogenes 01-968 expressing i-ermA incubated in CAMHB medium for 20 to 24 hrs by two-fold microbroth dilution method; assay type: functional
[29] = Tmax in Sprague-Dawley rat at 20 mg/kg, po administered as single dose measured for 0.25 to 24 hrs by LC-MS/MS analysis; assay type: ADME, organism-based; details: in vivo; method in brief: as §3
[30] = AUC (0 to t) in Sprague-Dawley rat at 20 mg/kg, po administered as single dose measured for 0.25 to 24 hrs by LC-MS/MS analysis; assay type: ADME, organism-based; design: time 0.25-24 hr, dose 20 mg/kg, route oral; details: in vivo; method in brief: as §3
Streptococcus pyogenes [31] = experiment: Bactericidal activity against inducibly erythromycin resistant Streptococcus pyogenes 01-968 expressing i-ermA assessed as reduction in colony formation incubated in CAMHB medium for 20 to 24 hrs followed by 24 hrs subculturing in the medium without test compound; assay type: functional
Streptococcus pneumoniae [32] = experiment: Antimicrobial activity against erythromycin-susceptible Streptococcus pneumoniae ATCC 49619 incubated in CAMHB medium for 20 to 24 hrs by two-fold microbroth dilution method; assay type: functional
Streptococcus pyogenes [33] = experiment: Bactericidal activity against inducibly erythromycin resistant Streptococcus pyogenes 01-968 expressing i-ermA at 1 to 16XMIC incubated for 12 hrs by broth dilution method; assay type: functional, organism-based; method in brief: as §2
Streptococcus pneumoniae [34] = experiment: Bactericidal activity against erythromycin-susceptible Streptococcus pneumoniae ATCC 49619 assessed as log reduction in bacterial CFU at 1XMIC incubated for 1 to 24 hrs by broth dilution method; assay type: functional; method in brief: as §4
Streptococcus pneumoniae [35] = experiment: Ratio of MBC to MIC for mef-encoded erythromycin resistant Streptococcus pneumoniae PU09; assay type: functional
Streptococcus pneumoniae [36] = experiment: Antimicrobial activity against mef-encoded erythromycin resistant Streptococcus pneumoniae PU09 incubated in CAMHB medium for 20 to 24 hrs by two-fold microbroth dilution method; assay type: functional
Streptococcus pneumoniae [37] = experiment: Ratio of clarithromycin MBC to compound MBC for mef-encoded erythromycin resistant Streptococcus pneumoniae PU09; assay type: functional

Cytochrome P450 3A4, sequence (P08684 whole entry): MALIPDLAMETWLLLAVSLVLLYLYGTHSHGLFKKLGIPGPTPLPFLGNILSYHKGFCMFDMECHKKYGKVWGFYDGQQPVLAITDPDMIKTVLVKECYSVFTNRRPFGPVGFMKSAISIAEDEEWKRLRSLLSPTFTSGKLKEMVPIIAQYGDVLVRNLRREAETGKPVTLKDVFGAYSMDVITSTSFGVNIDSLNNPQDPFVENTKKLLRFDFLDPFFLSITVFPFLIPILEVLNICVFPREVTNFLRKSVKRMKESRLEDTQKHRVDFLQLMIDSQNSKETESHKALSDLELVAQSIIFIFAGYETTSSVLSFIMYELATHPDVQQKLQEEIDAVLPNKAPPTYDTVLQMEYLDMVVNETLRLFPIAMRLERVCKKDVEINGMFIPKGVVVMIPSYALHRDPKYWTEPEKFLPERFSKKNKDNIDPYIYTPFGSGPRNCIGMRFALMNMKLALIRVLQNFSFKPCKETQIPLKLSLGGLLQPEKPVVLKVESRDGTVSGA

CC[C@H]1OC(=O)[C@H](C)[C@@H](OC(=O)NCCCc2cccnc2)[C@H](C)[C@@H](O[C@@H]2O[C@H](C)C[C@H](N(C)C)[C@H]2O)[C@](C)(OC)C[C@@H](C)/C(=N\OC)[C@H](C)[C@H]2OC(=O)O[C@@]21C
MBC (Haemophilus influenzae [1]): 128 µg/mL (≈ 159 µM)
Ratio (Staphylococcus aureus [2]): 2
MIC (Staphylococcus aureus [3]): 8 µg/mL (≈ 9.91 µM)
MIC (Staphylococcus aureus [4]): > 256 µg/mL
IC50 (Cytochrome P450 3A4): 2500 nM
Activity (Streptococcus pneumoniae [5]): Active
CL/F [6]: 50.6 mL/min/kg
Ratio (Rattus norvegicus [7]): 0.4
MRT [8]: 4.53 h
Ratio (Rattus norvegicus [9]): 7
MBC (Streptococcus pneumoniae [10]): 0.125 µg/mL (≈ 0.155 µM)
Ratio (Streptococcus pyogenes [11]): 32
MIC (Haemophilus influenzae [12]): 64 µg/mL (≈ 79.3 µM)
Ratio (Rattus norvegicus [13]): 7
half-life [14]: 2.94 h
AUC(0-inf) [15]: 6760 ng·h/mL
MBC (Streptococcus pneumoniae [16]): 0.5 µg/mL (≈ 0.62 µM)
Activity (Streptococcus pyogenes [17]): <=3 log10CFU
Ratio (Staphylococcus aureus [18]): 32
Ratio (Streptococcus pyogenes [19]): 8
MBC (Staphylococcus aureus [20]): 16 µg/mL (≈ 19.8 µM)
Ratio (Streptococcus pneumoniae [21]): 2
Ratio (Haemophilus influenzae [22]): 2
Cmax [23]: 1030 ng/mL
Activity (Streptococcus pneumoniae [24]): Active
Ratio (Rattus norvegicus [25]): 5
Ratio [26]: 1.4
Ratio (Rattus norvegicus [27]): 2.4
MIC (Streptococcus pyogenes [28]): 0.25 µg/mL (≈ 0.31 µM)
Tmax [29]: 0.833 h
AUC(0-t) [30]: 6730 ng·h/mL
MBC (Streptococcus pyogenes [31]): 2 µg/mL (≈ 2.48 µM)
MIC (Streptococcus pneumoniae [32]): 0.06 µg/mL (≈ 0.0743 µM)
Activity (Streptococcus pyogenes [33]): Active
Activity (Streptococcus pneumoniae [34]): 2 log10CFU
Ratio (Streptococcus pneumoniae [35]): 1
MIC (Streptococcus pneumoniae [36]): 0.5 µg/mL (≈ 0.62 µM)
Ratio (Streptococcus pneumoniae [37]): 32
